What was measured:
[1] = system: Syrian golden hamster; test: Oral bioavailability in golden Syrian hamster at 40 mg/kg by LC-MS/MS analysis; assay type: ADME, organism-based, Mesocricetus auratus; details: in vivo
[2] = Initial concentration in Sprague-Dawley rat at 1 mg/kg, iv by LC-MS/MS analysis; assay type: ADME, organism-based; details: in vivo
In short: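 Male Sprague-Dawley rats, fasted, dosed iv at 1 mg/kg as a solution in 20% NMP/40% PEG-400 in citrate buffer (pH 3). Plasma was analysed by LC–MS/MS and C0 was derived with WinNonlin-type PK analysis.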

[3] = Half life in golden Syrian hamster at 40 mg/kg, po by LC-MS/MS analysis; assay type: ADME, organism-based, Mesocricetus auratus; details: in vivo
[4] = Volume of distribution at steady state in golden Syrian hamster at 2 mg/kg, iv by LC-MS/MS analysis; assay type: ADME, organism-based, Mesocricetus auratus; details: in vivo, read-out: Vdss
In short: (§1)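 Fasted female golden Syrian hamsters given 2 mg/kg iv as a solution in 20% NMP and 40% PEG-400 in citrate buffer pH 3. Plasma concentrations determined by LC–MS/MS to derive PK parameters.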

[5] = Half life in Swiss albino mouse at 40 mg/kg, po by LC-MS/MS analysis; assay type: ADME, organism-based; details: in vivo
[6] = Metabolic stability in hamster liver microsomes assessed as parent compound remaining at 1 uM after 1 hr; assay type: ADME, microsome; details: read-out: Stability
[7] = system: Mus musculus; test: (§2) Cmax in Swiss albino mouse at 40 mg/kg, po by LC-MS/MS analysis; assay type: ADME, organism-based; parameters: dose 40 mg/kg, route oral; details: in vivo
[8] = Apparent permeability from apical to basolateral side in MDCK cells harboring MDR1 at 2 uM after 150 mins by LC-MS/MS analysis; assay type: ADME, cell-based, Canis lupus familiaris; details: dog
In short: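 MDCK-MDR1 monolayers were seeded at 2 × 10^5 cells/cm2 and grown to confluence over 4–7 days. Compound at 2 μM in 0.4% DMSO/HBSS was applied apically or basolaterally. Plates were incubated 150 min at 37 °C, 5% CO2, in triplicate. Quantitation was by LC–MS/MS analyte/internal-standard peak-area ratio.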

[9] = system: Rattus norvegicus; test: (§3) Oral bioavailability in Sprague-Dawley rat at 40 mg/kg by LC-MS/MS analysis; assay type: ADME, organism-based; details: in vivo
In short: (§4)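 Fasted male Sprague-Dawley rats dosed orally at 40–50 mg/kg as a suspension in 0.08% Tween 80/0.5% CMC in water. iv reference was 1 mg/kg in 20% NMP/40% PEG-400 in citrate buffer pH 3. Plasma analysed by LC–MS/MS. F from dose-normalized AUClast.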

[10] = AUClast in Sprague-Dawley rat at 1 mg/kg, iv after 24 to 48 hrs by LC-MS/MS analysis; assay type: ADME, organism-based; details: in vivo
In short: (§5)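 Fasted male Sprague-Dawley rats. IV dose was 1 mg/kg as a solution in 20% NMP and 40% PEG-400 in citrate buffer (pH 3). Oral dose was 40–50 mg/kg as a suspension in 0.08% Tween 80 and 0.5% CMC in water. Plasma was analysed by LC–MS/MS. AUClast was taken to the last time point (24 or 48 h).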

[11] = Half life in Sprague-Dawley rat at 1 mg/kg, iv by LC-MS/MS analysis; assay type: ADME, organism-based; details: in vivo; in short: as §5
[12] = system: Rattus norvegicus; test: (§6) Cmax in Sprague-Dawley rat at 40 mg/kg, po by LC-MS/MS analysis; assay type: ADME, organism-based; parameters: dose 40 mg/kg, route oral; details: in vivo; in short: as §5
[13] = system: Rattus norvegicus; test: (§7) Tmax in Sprague-Dawley rat at 40 mg/kg, po by LC-MS/MS analysis; assay type: ADME, organism-based; details: in vivo; in short: as §4
[14] = Half life in golden Syrian hamster at 2 mg/kg, iv by LC-MS/MS analysis; assay type: ADME, organism-based, Mesocricetus auratus; details: in vivo
In short: (§8)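 Fasted female golden Syrian hamsters. IV dose was 2 mg/kg as a solution in 20% NMP and 40% PEG-400 in citrate buffer (pH 3). Oral dosing at 40–50 mg/kg used PEG-400 as vehicle. Plasma was quantified by LC–MS/MS. AUClast was taken to the last time point (24 or 48 h).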

[15] = Volume of distribution at steady state in Sprague-Dawley rat at 1 mg/kg, iv by LC-MS/MS analysis; assay type: ADME, organism-based; details: in vivo, read-out: Vdss
In short: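 Fasted male Sprague-Dawley rats received 1 mg/kg iv as a solution in 20% NMP/40% PEG-400 in citrate buffer pH 3. Plasma concentrations by LC–MS/MS used for PK parameter estimation.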

[16] = Octanol/phosphate buffer solution distribution coefficient, log D of the compound at pH 7.4 by LC-MS/MS method; assay type: physicochemical; details: octanol/water
In short: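 Shake-flask partition between octanol and 100 mM phosphate buffer pH 7.4 at room temperature, final matrix 1% DMSO. Phases quantified by LC–MS/MS.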

[17] = Tmax in golden Syrian hamster at 40 mg/kg, po by LC-MS/MS analysis; assay type: ADME, organism-based, Mesocricetus auratus; details: in vivo
[18] = Clearance in Sprague-Dawley rat at 1 mg/kg, iv by LC-MS/MS analysis; assay type: ADME, organism-based; details: in vivo; in short: as §5
[19] = system: Mus musculus; test: (§9) AUClast in Swiss albino mouse at 40 mg/kg, po after 24 to 48 hrs by LC-MS/MS analysis; assay type: ADME, organism-based; details: in vivo
[20] = system: Mus musculus; test: (§10) Tmax in Swiss albino mouse at 40 mg/kg, po by LC-MS/MS analysis; assay type: ADME, organism-based; details: in vivo
[21] = Cmax in golden Syrian hamster at 40 mg/kg, po by LC-MS/MS analysis; assay type: ADME, organism-based, Mesocricetus auratus; parameters: dose 40 mg/kg, route oral; details: in vivo; in short: as §8
[22] = AUClast in golden Syrian hamster at 40 mg/kg, po after 24 to 48 hrs by LC-MS/MS analysis; assay type: ADME, organism-based, Mesocricetus auratus; details: in vivo; in short: as §8
[23] = AUClast in golden Syrian hamster at 2 mg/kg, iv after 24 to 48 hrs by LC-MS/MS analysis; assay type: ADME, organism-based, Mesocricetus auratus; details: in vivo; in short: as §8
[24] = Initial concentration in golden Syrian hamster at 2 mg/kg, iv by LC-MS/MS analysis; assay type: ADME, organism-based, Mesocricetus auratus; details: in vivo; in short: as §1
[25] = Volume of distribution at steady state in Swiss albino mouse at 1 mg/kg, iv by LC-MS/MS analysis; assay type: ADME, organism-based; details: in vivo, read-out: Vdss
In short: (§11)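 Male Swiss albino mice given 1 mg/kg iv in 20% NMP/40% PEG-400 in 100 mM citrate buffer pH 3. Plasma sampled at 0.083, 0.25, 0.5, 1, 2, 4, 6, 8, 10, 24 and 48 h. Levels measured by LC–MS/MS; noncompartmental PK parameters.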

[26] = Tmax in Swiss albino mouse at 25 mg/kg, po by LC-MS/MS analysis; assay type: ADME, organism-based; details: in vivo
In short: (§12)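 Male Swiss albino mice dosed orally at 25 mg/kg as a suspension in 0.5% CMC/0.08% Tween 80 in water. Plasma sampled 0.25–48 h, analysed by LC–MS/MS. F from dose-normalized AUClast against a 1 mg/kg iv dose.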

[27] = Clearance in Swiss albino mouse at 1 mg/kg, iv by LC-MS/MS analysis; assay type: ADME, organism-based; details: in vivo
[28] = AUClast in Swiss albino mouse at 25 mg/kg, po after 24 to 48 hrs by LC-MS/MS analysis; assay type: ADME, organism-based; details: in vivo
[29] = Half life in Swiss albino mouse at 1 mg/kg, iv by LC-MS/MS analysis; assay type: ADME, organism-based; details: Swiss albino, in vivo
[30] = system: Mus musculus; test: Oral bioavailability in Swiss albino mouse at 25 mg/kg by LC-MS/MS analysis; assay type: ADME, organism-based; details: in vivo; in short: as §12
[31] = Metabolic stability in hamster liver microsomes assessed as parent compound remaining at 0.5 uM after 0.5 hr; assay type: ADME, microsome; details: read-out: Stability
[32] = Cmax in Swiss albino mouse at 25 mg/kg, po by LC-MS/MS analysis; assay type: ADME, organism-based; parameters: dose 25 mg/kg, route oral; details: in vivo
[33] = AUClast in Swiss albino mouse at 1 mg/kg, iv after 24 to 48 hrs by LC-MS/MS analysis; assay type: ADME, organism-based; details: in vivo
[34] = Initial concentration in Swiss albino mouse at 1 mg/kg, iv by LC-MS/MS analysis; assay type: ADME, organism-based; details: in vivo; in short: as §11
[35] = system: Liver; test: Metabolic stability in CD-1 mouse liver microsomes assessed as parent compound remaining at 1 uM after 1 hr; assay type: ADME, microsome
[36] = as §2; assay type: ADME, organism-based; parameters: dose 40 mg/kg, route oral; details: Swiss albino, in vivo
[37] = as §3; assay type: ADME, organism-based; details: Sprague-Dawley, in vivo; in short: as §4
[38] = AUClast in golden Syrian hamster at 50 mg/kg, po after 24 to 48 hrs by LC-MS/MS analysis; assay type: ADME, organism-based, Mesocricetus auratus; details: in vivo; in short: as §8
[39] = AUClast in Sprague-Dawley rat at 40 mg/kg, po after 24 to 48 hrs by LC-MS/MS analysis; assay type: ADME, organism-based; details: in vivo
[40] = as §6; assay type: ADME, organism-based; parameters: dose 40 mg/kg, route oral; details: Sprague-Dawley, in vivo; in short: as §5
[41] = as §7; assay type: ADME, organism-based; details: Sprague-Dawley, in vivo; in short: as §4
[42] = Half life in golden Syrian hamster at 50 mg/kg, po by LC-MS/MS analysis; assay type: ADME, organism-based, Mesocricetus auratus; details: in vivo
[43] = Half life in Sprague-Dawley rat at 40 mg/kg, po by LC-MS/MS analysis; assay type: ADME, organism-based; details: in vivo; in short: as §5
[44] = system: Liver; test: Metabolic stability in human liver microsomes assessed as parent compound remaining at 1 uM after 1 hr; assay type: ADME, microsome
[45] = as §9; assay type: ADME, organism-based; details: Swiss albino, in vivo
[46] = as §10; assay type: ADME, organism-based; details: Swiss albino, in vivo
[47] = Tmax in golden Syrian hamster at 50 mg/kg, po by LC-MS/MS analysis; assay type: ADME, organism-based, Mesocricetus auratus; details: in vivo
[48] = Cmax in golden Syrian hamster at 50 mg/kg, po by LC-MS/MS analysis; assay type: ADME, organism-based, Mesocricetus auratus; parameters: dose 50 mg/kg, route oral; details: in vivo; in short: as §8

## O=[N+]([O-])c1cn2c(n1)OC[C@H](Oc1ccc(OC(F)(F)F)cc1)C2
[1]
  F: 100%
[2]
  C0: 540 ng/mL
[3]
  half-life: 2.2 h
[4]
  Vd: 6.5 L/kg
[5]
  half-life: 7.8 h
[6]
  remaining at 1 h, 1 µM: 19%
[7]
  Cmax: 21000 ng/mL
[8]
  Papp: 32.4 ×10⁻⁶ cm/s
[9]
  F: 100%
[10]
  AUC(0-t): 1.51 µg·h/mL
[11]
  half-life: 3 h
[12]
  Cmax: 5200 ng/mL
[13]
  Tmax: 6.7 h
[14]
  half-life: 1.4 h
[15]
  Vd: 2.7 L/kg
[16]
  logD: 2.59
[17]
  Tmax: 3.3 h
[18]
  clearance: 11 mL/min/kg
[19]
  AUClast: 272 µg·h/mL
[20]
  Tmax: 5.3 h
[21]
  Cmax: 2100 ng/mL
[22]
  AUC(0-t): 11.2 µg·h/mL
[23]
  AUC(0-t): 0.42 µg·h/mL
[24]
  C0: 660 ng/mL

## O=[N+]([O-])c1cn2c(n1)OCC(COc1ccc(-c3ccc(F)cc3)nc1)C2 (stereo not given)
[25]
  Vd: 1.8 L/kg
[26]
  Tmax: 8 h
[27]
  clearance: 5.2 mL/min/kg
[28]
  AUC(0-t): 12 µg·h/mL
[29]
  half-life: 2.7 h
[30]
  F: 15%
[31]
  remaining at 0.5 h, 0.5 µM: 64%
[32]
  Cmax: 840 ng/mL
[33]
  AUC(0-t): 3.18 µg·h/mL
[34]
  C0: 440 ng/mL

## O=[N+]([O-])c1cn2c(n1)OC[C@H](Oc1ccc(C(F)(F)F)cn1)C2
[35]
  Stability: 92%
[2]
  C0: 840 ng/mL
[5]
  half-life: 30 h
[6]
  remaining at 1 h, 1 µM: 48%
[36]
  Cmax: 96000 ng/mL
[37]
  bioavailability: 100%
[38]
  AUC(0-t): 71 µg·h/mL
[10]
  AUC(0-t): 2.47 µg·h/mL
[39]
  AUC(0-t): 164 µg·h/mL
[11]
  half-life: 2.7 h
[40]
  Cmax: 18000 ng/mL
[41]
  Tmax: 2.7 h
[15]
  Vd: 1.5 L/kg
[42]
  half-life: 3.1 h
[43]
  half-life: 3.5 h
[44]
  Stability: 90%
[18]
  clearance: 6.1 mL/min/kg
[45]
  AUC(0-t): 1780 µg·h/mL
[46]
  Tmax: 3.1 h
[47]
  Tmax: 3.3 h
[48]
  Cmax: 12000 ng/mL
